Measured values: ChEMBL document CHEMBL2040813, “4-Thiophenoxy-2-trichloromethyquinazolines display in vitro selective antiplasmodial activity against the human malaria parasite Plasmodium falciparum” (Bioorg Med Chem Lett, 2011)

Experiments:
Plasmodium falciparum = experiment: Antiplasmodial activity against chloroquine, pyrimethamine, and proguanil-resistant Plasmodium falciparum K1 infected in human A+ erythrocytes after 72 hrs by SYBR Green-I fluorescence-based method; format: functional, organism-based; conditions: K1, 72 h
Outline: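 Ring-stage cultures (5% sorbitol synchronised), maintained in A+ human erythrocytes with RPMI/HEPES/NaHCO3/10% A+ serum under 5% O2, 5% CO2. Assay at 2% haematocrit, 1% parasitaemia, graded compound concentrations, 72 h at 37 °C in triplicate. IC50 by nonlinear regression, mean of three independent experiments.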

[1] = Selectivity index, ratio of CC50 for human HepG2 cells to IC50 for chloroquine, pyrimethamine, and proguanil-resistant Plasmodium falciparum K1; format: functional
Outline: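 SI = HepG2 CC50 / K1 IC50. The read-out was MTT for 2 h, formazan dissolved in DMSO, A570 with 630 nm reference. Viability is expressed as % of untreated control, CC50 taken from the dose-response curve. The IC50 is from the SYBR Green K1 assay.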

[2] = Cytotoxicity against human HepG2 cells after 72 hrs by MTT assay; format: cell-based
Outline: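 Cells seeded in RPMI with 10% foetal bovine serum, L-glutamine, penicillin/streptomycin, 37 °C, 6% CO₂; after 24 h, compound dilutions added for 72 h. MTT (5 mg/mL in PBS) added 2 h at 37 °C, formazan dissolved in DMSO, absorbance 570 nm (reference 630 nm). Viability as percent of untreated cells; CC50 from dose–response curve; mean of three independent experiments.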

Toxoplasma gondii = experiment: Antimicrobial activity against tachyzoites of Toxoplasma gondii expressing PRU-beta-Gal gene infected in HFF after 72 hrs by colorimetric microtiter assay; format: functional, organism-based

Compound | IC50 (Plasmodium falciparum) | Ratio CC50/IC50 [1] | CC50 at 72 h [2] | IC50 (Toxoplasma gondii)
ClC(Cl)(Cl)c1nc(Sc2ccccc2)c2ccccc2n1 | 1.9 µM | 18.4 | 35 µM | 
Clc1ccccc1Sc1nc(C(Cl)(Cl)Cl)nc2ccccc12 | 2.8 µM | 9.3 | 26 µM | 
Clc1cccc(Sc2nc(C(Cl)(Cl)Cl)nc3ccccc23)c1 | 2.2 µM | 7.3 | 16 µM | 
Fc1ccccc1Sc1nc(C(Cl)(Cl)Cl)nc2ccccc12 | 2.3 µM | 12.2 | 28 µM | 
Fc1cccc(Sc2nc(C(Cl)(Cl)Cl)nc3ccccc23)c1 | 1.9 µM | 8.2 | 15.5 µM | 
Fc1ccc(Sc2nc(C(Cl)(Cl)Cl)nc3ccccc23)cc1 | 1.2 µM | >25 | > 30 µM | 
FC(F)(F)c1ccccc1Sc1nc(C(Cl)(Cl)Cl)nc2ccccc12 | 2.5 µM | 11.2 | 28 µM | 
FC(F)(F)c1cccc(Sc2nc(C(Cl)(Cl)Cl)nc3ccccc23)c1 | 2.2 µM | 8 | 17.5 µM | 
FC(F)(F)c1ccc(Sc2nc(C(Cl)(Cl)Cl)nc3ccccc23)cc1 | 1 µM | 13 | 13 µM | 
Cc1ccccc1Sc1nc(C(Cl)(Cl)Cl)nc2ccccc12 | 7 µM | 7.4 | 52 µM | 
Cc1cccc(Sc2nc(C(Cl)(Cl)Cl)nc3ccccc23)c1 | 1.9 µM | 18.4 | 35 µM | 
Cc1ccc(Sc2nc(C(Cl)(Cl)Cl)nc3ccccc23)cc1 | 1.6 µM | >19 | > 30 µM | 
COc1ccccc1Sc1nc(C(Cl)(Cl)Cl)nc2ccccc12 | 3.9 µM | 8.2 | 32 µM | 
COc1cccc(Sc2nc(C(Cl)(Cl)Cl)nc3ccccc23)c1 | 2 µM | 6 | 12 µM | 
COc1ccc(Sc2nc(C(Cl)(Cl)Cl)nc3ccccc23)cc1 | 2.5 µM | >3.2 | > 8 µM | 
Clc1ccc(Sc2nc(C(Cl)(Cl)Cl)nc3ccccc23)c(Cl)c1 | 1.5 µM | 12.1 | 18.2 µM | 
Clc1ccc(Sc2ncnc3ccccc23)cc1 | 4.4 µM | 3.8 | 16.7 µM | 
FC(F)(F)c1nc(Sc2ccc(Cl)cc2)c2ccccc2n1 | > 15 µM |  | > 15 µM | 
Clc1nc(C(Cl)(Cl)Cl)nc2ccccc12 |  | >2.3 | > 125 µM | 
C[C@H]1c2cccc(O)c2C(=O)C2=C(O)[C@]3(O)C(=O)C(C(N)=O)=C(O)[C@@H](N(C)C)[C@@H]3[C@@H](O)[C@@H]21.O [DOXYCYCLINE] | 5 µM | 4 |  | 
CCc1nc(N)nc(N)c1-c1ccc(Cl)cc1 [PYRIMETHAMINE] |  |  |  | 0.8 µM
